Results reported in ChEMBL document CHEMBL6078676, “In Vitro and In Vivo Leishmanicidal Activity of Beauvericin” (J Nat Prod, 2024).
Converted amounts (≈) assume the structure as drawn. The source made the active and inactive calls. The calls are words filed in the database; no cut-off is given here.

Key:
Leishmania braziliensis [1] = experiment: Antileishmanial activity against Leishmania braziliensis MHOM/BR/91/H3227 promastigote assessed as parasite killing incubated for 24 hrs; assay type: functional, organism-based; details: MHOM/BR/91/H3227, 24 h
Outline: (§1)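 Axenic parasites (5 × 10^6/well) were exposed for 24 h to increasing concentrations of compound dissolved in DMSO. MTT (5 mg/mL) was added for 3 h and the reaction stopped with 20% SDS. Formazan was read at 600 nm against a 650 nm reference to give EC50. Leishmania grew in supplemented M199 pH 7.4 at 25 °C; T. cruzi Y epimastigotes grew in LIT with 10% FBS at 28 °C.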

Leishmania amazonensis [2] = experiment: Antileishmanial activity against Leishmania amazonensis IFLA/BR/67/PH8 promastigote assessed as parasite killing incubated for 24 hrs; assay type: functional, organism-based; details: IFLA/BR/67/PH8, 24 h; outline: as §1
Trypanosoma cruzi = experiment: Antitrypanosomal activity against Trypanosoma cruzi Y epimastigote assessed as parasite killing incubated for 24 hrs; assay type: functional, organism-based; outline: as §1
Leishmania braziliensis [3] = experiment: Antileishmanial activity against Leishmania braziliensis MHOM/BR/91/H3227 intracellular amastigote assessed as parasite killing incubated for 24 hrs; assay type: functional, organism-based; details: MHOM/BR/91/H3227, 24 h
Leishmania amazonensis [4] = experiment: Antileishmanial activity against Leishmania amazonensis IFLA/BR/67/PH8 intracellular amastigote assessed as parasite killing incubated for 24 hrs; assay type: functional, organism-based; details: IFLA/BR/67/PH8, 24 h
MDA-MB-231 = experiment: Inhibition of cell migration in human MDA-MB-231 cells; assay type: functional, cell-based
PC-3 = experiment: Inhibition of cell migration in human PC-3 cells; assay type: functional, cell-based
[5] = Selectivity index, ratio of CC50 for cytotoxicity against mouse BMDM cells assessed as cell viability to EC50 for antileishmanial activity against Leishmania amazonensis IFLA/BR/67/PH8 promastigote assessed as parasite killing; assay type: toxicity, cell-based; details: read-out: Ratio CC50/EC50
Outline: (§2)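 Ratio of 24 h MTT CC50 in BALB/c BMDM to Leishmania EC50.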

[6] = Selectivity index, ratio of CC50 for cytotoxicity against mouse BMDM cells assessed as cell viability to EC50 for antileishmanial activity against Leishmania amazonensis IFLA/BR/67/PH8 intracellular amastigote; assay type: toxicity, cell-based; details: read-out: Ratio CC50/EC50; outline: as §2
Leishmania braziliensis [7] = experiment: Induction of membrane morphological changes in Leishmania braziliensis MHOM/BR/91/H3227 assessed as appearance of sperm-like structure at 1.2 to 9.6 uM incubated for 24 hrs by optical microscopic analysis; assay type: functional, organism-based; details: dose 1.2-9.6 µM
Leishmania amazonensis [8] = experiment: Induction of membrane morphological changes in Leishmania amazonensis IFLA/BR/67/PH8 promastigote assessed as cell debris formation 2.4 to 9.6 uM incubated for 24 hrs by optical microscopic analysis; assay type: functional, organism-based; details: dose 2.4-9.6 µM
Leishmania braziliensis [9] = experiment: Induction of membrane morphological changes in Leishmania braziliensis MHOM/BR/91/H3227 assessed as appearance of slender cell bodies at 1.2 to 9.6 uM incubated for 24 hrs by optical microscopic analysis; assay type: functional, organism-based; details: dose 1.2-9.6 µM
Leishmania amazonensis [10] = experiment: Antileishmanial activity against Leishmania amazonensis IFLA/BR/67/PH8 amastigotes infected in mouse BMDM cells at 1.6 uM pre-infected in cells for 24 hrs followed by compound addition and measured after 48 hrs; assay type: functional, organism-based
Outline: (§3)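 BALB/c BMDM (4 × 10^5) on coverslips were infected with stationary-phase L. amazonensis promastigotes, MOI 5, for 24 h at 34 °C, 5% CO2. After a PBS wash, cells received fresh RPMI with 0.4–1.6 μM. Incubation ran 24 h, 48 h, or 24 + 24 h with fresh medium. Cells were MeOH-fixed and stained; ≥300 cells were counted for infection rate, amastigotes/100 macrophages, and their product, relative to untreated. Two independent assays in triplicate.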

Leishmania amazonensis [11] = experiment: Antileishmanial activity against Leishmania amazonensis IFLA/BR/67/PH8 amastigotes infected in female BALB/c mouse assessed as reduction in mean lesion at 5 mg/kg, topically administered for 32 days and measured after 8 to 13 week; details: route topical, time 8-13 weeks
HaCaT = experiment: Antiproliferative activity against human HaCaT cells assessed as inhibition of cell proliferation incubated for 72 hrs by MTT assay; assay type: functional, cell-based
Leishmania amazonensis [12] = experiment: Induction of membrane morphological changes in Leishmania amazonensis IFLA/BR/67/PH8 promastigote assessed as rounding of cell body at 2.4 to 9.6 uM incubated for 24 hrs by optical microscopic analysis; assay type: functional, organism-based; details: dose 2.4-9.6 µM
[13] = Selectivity index, ratio of CC50 for cytotoxicity against mouse BMDM cells assessed as cell viability to EC50 for antileishmanial activity against Leishmania braziliensis MHOM/BR/91/H3227 intracellular amastigote assessed as parasite killing; assay type: toxicity, cell-based; details: read-out: Ratio CC50/EC50; outline: as §2
Leishmania amazonensis [14] = experiment: Antileishmanial activity against Leishmania amazonensis IFLA/BR/67/PH8 amastigotes infected in mouse BMDM cells assessed as reduction in infectivity index at 1.6 uM pre-infected in cells for 24 hrs followed by compound addition and measured after 48 hrs; assay type: functional; parameters: scale not given: the % may be the effect or the level left; outline: as §3
Leishmania amazonensis [15] = experiment: Induction of membrane morphological changes in Leishmania amazonensis IFLA/BR/1967/PH8 promastigote upto 1.2 uM incubated for 24 hrs by optical microscopic analysis; assay type: functional, organism-based
[16] = Selectivity index, ratio of CC50 for cytotoxicity against mouse L929 cells assessed as cell viability to EC50 for antitrypanosomal activity against Trypanosoma cruzi Y epimastigote assessed as parasite killing; assay type: toxicity, cell-based; details: read-out: Ratio CC50/EC50
Outline: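 Ratio of 24 h MTT CC50 in L929 fibroblasts to T. cruzi Y epimastigote EC50.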

[17] = Cytotoxicity against mouse BMDM cells assessed as cell viability at 1.6 uM incubated for 24 hrs by MTT assay; assay type: toxicity, cell-based
Leishmania amazonensis [18] = experiment: Induction of membrane morphological changes in Leishmania amazonensis IFLA/BR/67/PH8 promastigote assessed as shortening of cell body at 2.4 to 9.6 uM incubated for 24 hrs by optical microscopic analysis; assay type: functional, organism-based; details: dose 2.4-9.6 µM
Leishmania amazonensis [19] = experiment: Antileishmanial activity against Leishmania amazonensis IFLA/BR/67/PH8 amastigotes infected in female BALB/c mouse assessed as reduction in parasite burden at 5 to 10 mg/kg, ip administered for 15 days; assay type: functional, organism-based; details: dose 5-10 mg/kg, time 15.0 day
Outline: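 Female BALB/c mice (35 days old) were infected at the tail base with ~1 × 10^6 stationary-phase L. amazonensis promastigotes. Treatment was 5 or 10 mg/kg/day ip in 150 μL DMSO/0.9% NaCl (1:9), daily for 15 days from week 7 to week 9; vehicle controls, 5 per group. Lesion parasite load was measured by limiting dilution in M199 with wells read after 7 days.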

Cell membrane = experiment: Induction of cell membrane permeabilization in Leishmania amazonensis IFLA/BR/67/PH8 promastigotes incubated for 24 hrs; assay type: subcellular
Outline: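 Promastigotes were incubated 24 h with 1.0 μM. Membrane permeability was measured by ethidium bromide fluorescence against untreated cells.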

[20] = Cytotoxicity against mouse L929 cells assessed as cell viability measured for 24 hrs by MTT assay; assay type: toxicity, cell-based
Outline: (§4)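 MTT viability after 24 h exposure to increasing concentrations (DMSO solution) gave CC50. BMDM (4 × 10^5/well) were differentiated for 7 days from female BALB/c marrow in RPMI with 20% FBS and 30% L929 supernatant. L929 fibroblasts (5 × 10^4/well) were in supplemented RPMI. Both were held at 37 °C, 5% CO2. Read at 600/650 nm after 3 h MTT and SDS stop.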

Leishmania braziliensis [21] = experiment: Induction of membrane morphological changes in Leishmania braziliensis MHOM/BR/91/H3227 assessed as appearance of leaf-like promastigotes at 1.2 to 9.6 uM incubated for 24 hrs by optical microscopic analysis; assay type: functional, organism-based; details: dose 1.2-9.6 µM
Leishmania amazonensis [22] = experiment: Induction of membrane morphological changes in Leishmania amazonensis IFLA/BR/67/PH8 promastigote assessed as aberrant nuclei 2.4 to 9.6 uM incubated for 24 hrs by optical microscopic analysis; assay type: functional, organism-based; details: dose 2.4-9.6 µM
Leishmania amazonensis [23] = experiment: Antileishmanial activity against Leishmania amazonensis IFLA/BR/67/PH8 amastigotes infected in female BALB/c mouse assessed as total ulcerated area by measuring delay in ulcer progression at 5 mg/kg, topically administered for 32 days and measured after 8 to 13 week; details: route topical, time 8-13 weeks
Leishmania amazonensis [24] = experiment: Antileishmanial activity against Leishmania amazonensis IFLA/BR/67/PH8 amastigotes infected in mouse BMDM cells assessed as inhibition of parasite growth upto 1.6 uM pre-infected in cells for 24 hrs followed by compound addition and measured after 48 hrs by cell imaging analysis; assay type: functional, organism-based; outline: as §3
[25] = Selectivity index, ratio of CC50 for cytotoxicity against mouse BMDM cells assessed as cell viability to EC50 for antileishmanial activity against Leishmania braziliensis MHOM/BR/91/H3227 promastigote assessed as parasite killing; assay type: toxicity, cell-based; details: read-out: Ratio CC50/EC50; outline: as §2
Leishmania braziliensis [26] = experiment: Antileishmanial activity against Leishmania braziliensis MHOM/BR/91/H3227 intracellular amastigotes infected in mouse BMDM cells assessed as reduction in infectivity index at 1.6 uM pre-infected in cells for 24 hrs followed by compound addition and measured after 48 hrs by cell imaging analysis; assay type: functional; parameters: scale not given: the % may be the effect or the level left
Outline: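 BMDM infected with stationary-phase L. braziliensis promastigotes, MOI 10, for 24 h at 34 °C, 5% CO2. After washing, cells were given 0.4–1.6 μM in fresh RPMI for 48 h. MeOH fixation and staining, then ≥300 host cells counted. Infectivity index (infection rate × amastigotes per 100 macrophages) expressed relative to untreated; two independent assays in triplicate.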

[27] = Cytotoxicity against mouse BMDM cells assessed as cell viability incubated for 24 hrs by MTT assay; assay type: toxicity, cell-based; outline: as §4
Leishmania amazonensis [28] = experiment: Antileishmanial activity against Leishmania amazonensis assessed as reduction in parasite proliferation incubated for 72 hrs; assay type: functional, organism-based
Leishmania amazonensis [29] = experiment: Antileishmanial activity against Leishmania amazonensis assessed as reduction in parasite proliferation at 50 microg/ml incubated for 72 hrs; assay type: functional; parameters: scale not given: the % may be the effect or the level left; details: dose 50 µg/ml

SMILES: C[C@@H]1[C@H](O)[C@@H](C)/C=C/C=C/C=C/C=C/C=C/C=C/C=C/[C@H](O[C@@H]2O[C@H](C)[C@@H](O)[C@H](N)[C@@H]2O)C[C@@H]2O[C@](O)(C[C@@H](O)C[C@@H](O)[C@H](O)CC[C@@H](O)C[C@@H](O)CC(=O)O[C@H]1C)C[C@H](O)[C@H]2C(=O)O [AMPHOTERICIN B]
- EC50 (Leishmania braziliensis [1]): 200 nM
- EC50 (Leishmania amazonensis [2]): 200 nM
- EC50 (Trypanosoma cruzi): 2230 nM
- EC50 (Leishmania braziliensis [3]): 200 nM
- EC50 (Leishmania amazonensis [4]): 200 nM

SMILES: CC(C)[C@H]1OC(=O)[C@H](Cc2ccccc2)N(C)C(=O)[C@@H](C(C)C)OC(=O)[C@H](Cc2ccccc2)N(C)C(=O)[C@@H](C(C)C)OC(=O)[C@H](Cc2ccccc2)N(C)C1=O
- inhibition (MDA-MB-231): Active
- inhibition (PC-3): Active
- selectivity ratio [5]: 14.8
- selectivity ratio [6]: 22.3
- Activity (Leishmania braziliensis [7]): Active
- Activity (Leishmania amazonensis [8]): Active
- Activity (Leishmania braziliensis [9]): Active
- Activity (Leishmania amazonensis [10]): Active
- Activity (Leishmania amazonensis [11]): inactive
- IC50 (HaCaT): 3900 nM
- Activity (Leishmania amazonensis [12]): Active
- EC50 (Leishmania braziliensis [1]): 900 nM
- selectivity ratio [13]: 29.7
- EC50 (Leishmania amazonensis [2]): 1200 nM
- Activity (Leishmania amazonensis [14]): 95%
- Activity (Leishmania amazonensis [15]): Active
- EC50 (Trypanosoma cruzi): 3400 nM
- selectivity ratio [16]: 13.4
- Activity [17]: Non-toxic
- Activity (Leishmania amazonensis [18]): Active
- Activity (Leishmania amazonensis [19]): Active
- Activity (Cell membrane): Active
- CC50 at 24 h [20]: 45500 nM
- EC50 (Leishmania braziliensis [3]): 600 nM
- Activity (Leishmania braziliensis [21]): Active
- Activity (Leishmania amazonensis [22]): Active
- Activity (Leishmania amazonensis [23]): Active
- Activity (Leishmania amazonensis [24]): Active
- EC50 (Leishmania amazonensis [4]): 800 nM
- selectivity ratio [25]: 19.8
- Activity (Leishmania braziliensis [26]): 89%
- CC50 at 24 h [27]: 17800 nM

SMILES: O=c1cc(CO)occ1O [KOJIC ACID]
- EC50 (Leishmania amazonensis [28]): 27.8 µg/mL (≈ 196 µM)
- Activity (Leishmania amazonensis [29]): 79%
